Test results reported in ChEMBL document CHEMBL1152807 (J Med Chem, 2009).
pIC50: −log10 of the molar value. The source made the active and inactive calls. The calls are words filed in the database; no cut-off is given here.

Columns and labels:
Phosphodiesterase 4 = Phosphodiesterase 4 (Homo sapiens, UniProt P27815+Q08499+Q07343+Q08493); test: Inhibition of human PDE4; assay type: protein assay
Outline: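 PDE4 enzyme was isolated from U937 cells, following a previously reported method.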

PBMC = test: Inhibition of TNFalpha production in LPS-stimulated human PBMC preincubated before LPS challenge measured after 4 hrs by enzyme immunoassay; assay type: functional, cell-based
Blood = test: Inhibition of TNFalpha production in LPS-stimulated human whole blood preincubated before LPS challenge measured after 4 hrs by enzyme immunoassay; assay type: functional, tissue-based
[1] = Ratio of IC50 for TNFalpha production in LPS-stimulated human whole blood to IC50 for TNFalpha production in LPS-stimulated human PBMC; assay type: functional
Rattus norvegicus [2] = test: Antiinflammatory activity in po dosed BN rat late airway inflammatory model assessed as inhibition of ovalbumin-induced cell infiltration in bronchoalveolar lavage fluid measured 48 hrs after ovalbumin challenge; assay type: functional; settings: Lung
[3] = Metabolic stability in human microsomes assessed as half life; assay type: ADME, Microsome
Cytochrome P450 1A2 = biological target: T1, Cytochrome P450 1A2 (Homo sapiens, UniProt P05177); test: Inhibition of CYP1A2; assay type: ADME
T1 sequence (P05177 whole entry): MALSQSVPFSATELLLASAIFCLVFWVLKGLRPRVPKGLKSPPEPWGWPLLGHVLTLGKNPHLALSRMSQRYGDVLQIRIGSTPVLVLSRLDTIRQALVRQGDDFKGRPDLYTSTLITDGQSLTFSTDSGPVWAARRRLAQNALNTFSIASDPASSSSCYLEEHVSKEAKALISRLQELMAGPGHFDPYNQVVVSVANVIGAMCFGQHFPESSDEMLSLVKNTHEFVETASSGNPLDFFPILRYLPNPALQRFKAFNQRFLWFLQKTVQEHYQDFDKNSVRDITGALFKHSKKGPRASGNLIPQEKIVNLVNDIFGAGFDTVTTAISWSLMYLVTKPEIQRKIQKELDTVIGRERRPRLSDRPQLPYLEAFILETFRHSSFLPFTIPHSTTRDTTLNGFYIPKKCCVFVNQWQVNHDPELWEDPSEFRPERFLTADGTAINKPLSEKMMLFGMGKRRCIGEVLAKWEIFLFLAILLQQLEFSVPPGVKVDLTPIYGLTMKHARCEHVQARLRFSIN

Cytochrome P450 2C9 = Cytochrome P450 2C9 (Homo sapiens, UniProt P11712); test: Inhibition of CYP2C9; assay type: ADME
Cytochrome P450 2C19 = Cytochrome P450 2C19 (Homo sapiens, UniProt P33261); test: Inhibition of CYP2C19; assay type: ADME
Cytochrome P450 2D6 = Cytochrome P450 2D6 (Homo sapiens, UniProt P10635); test: Inhibition of CYP2D6; assay type: ADME
Cytochrome P450 3A4 = Cytochrome P450 3A4 (Homo sapiens, UniProt P08684); test: Inhibition of CYP3A4; assay type: ADME
[4] = Protein binding in human plasma; assay type: ADME, cell-free; settings: read-out: PPB (converted)
[5] = Cmax in rat at 5 mg/kg, iv; assay type: ADME, organism-based; design: dose 5 mg/kg, route intravenous; settings: in vivo
Outline: (§1)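 Pharmacokinetics were determined in female rats after oral and intravenous administration.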

[6] = AUC in rat at 5 mg/kg, iv; assay type: ADME, organism-based; design: dose 5 mg/kg, route intravenous; settings: plasma; outline: as §1
[7] = Half life in rat at 5 mg/kg, iv; assay type: ADME, organism-based; design: dose 5 mg/kg, route intravenous; settings: in vivo; outline: as §1
[8] = Clearance in rat at 5 mg/kg, iv; assay type: ADME, organism-based; design: dose 5 mg/kg, route intravenous; settings: in vivo; outline: as §1
[9] = Volume of distribution at steady state in rat at 5 mg/kg, iv; assay type: ADME, organism-based; design: dose 5 mg/kg, route intravenous; settings: in vivo, read-out: Vdss; outline: as §1
[10] = Cmax in rat at 10 mg/kg, po; assay type: ADME, organism-based; design: dose 10 mg/kg, route oral; settings: in vivo; outline: as §1
[11] = AUC in rat at 10 mg/kg, po; assay type: ADME, organism-based; design: dose 10 mg/kg, route oral; settings: plasma; outline: as §1
[12] = Half life in rat at 10 mg/kg, po; assay type: ADME, organism-based; design: dose 10 mg/kg, route oral; settings: in vivo; outline: as §1
[13] = Oral bioavailability in rat at 10 mg/kg; assay type: ADME, organism-based; settings: in vivo; outline: as §1
Rattus norvegicus [14] = test: Antiinflammatory activity in rat assessed as inhibition of LPS-induced TNFalpha production at 0.01 mg/kg, po; assay type: functional, organism-based; design: dose 0.01 mg/kg
Rattus norvegicus [15] = test: Antiinflammatory activity in po dosed rat assessed as inhibition of LPS-induced TNFalpha production; assay type: functional
Outline: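 Rat in vivo model: rats were dosed orally and TNF-α production was induced with LPS. Inhibition of TNF-α production was measured and an ED50 was determined.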

Rattus norvegicus [16] = test: Antiinflammatory activity in po dosed rat assessed as inhibition of LPS-induced neutrophilia in bronchoalveolar lavage fluid; assay type: functional; settings: Lung
Outline: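 Rat in vivo model: rats were dosed orally and neutrophilia was induced with LPS. Neutrophils were counted in bronchoalveolar lavage fluid and an ED50 for inhibition was determined.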

Cytochrome P450 2C19, sequence (P33261 whole entry): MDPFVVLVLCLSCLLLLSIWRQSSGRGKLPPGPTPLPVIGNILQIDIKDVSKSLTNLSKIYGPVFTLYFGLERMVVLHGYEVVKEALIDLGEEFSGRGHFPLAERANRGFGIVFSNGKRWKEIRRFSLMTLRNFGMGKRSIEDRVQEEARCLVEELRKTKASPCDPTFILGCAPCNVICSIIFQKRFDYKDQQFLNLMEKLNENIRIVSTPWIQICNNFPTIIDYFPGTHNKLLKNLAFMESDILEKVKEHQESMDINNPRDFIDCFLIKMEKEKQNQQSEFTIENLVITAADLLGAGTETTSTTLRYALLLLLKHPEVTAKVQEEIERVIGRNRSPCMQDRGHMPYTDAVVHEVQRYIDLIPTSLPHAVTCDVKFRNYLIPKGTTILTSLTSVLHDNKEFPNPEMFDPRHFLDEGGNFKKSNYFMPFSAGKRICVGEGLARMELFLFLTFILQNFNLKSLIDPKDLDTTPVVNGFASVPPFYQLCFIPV
Cytochrome P450 3A4, sequence (P08684 whole entry): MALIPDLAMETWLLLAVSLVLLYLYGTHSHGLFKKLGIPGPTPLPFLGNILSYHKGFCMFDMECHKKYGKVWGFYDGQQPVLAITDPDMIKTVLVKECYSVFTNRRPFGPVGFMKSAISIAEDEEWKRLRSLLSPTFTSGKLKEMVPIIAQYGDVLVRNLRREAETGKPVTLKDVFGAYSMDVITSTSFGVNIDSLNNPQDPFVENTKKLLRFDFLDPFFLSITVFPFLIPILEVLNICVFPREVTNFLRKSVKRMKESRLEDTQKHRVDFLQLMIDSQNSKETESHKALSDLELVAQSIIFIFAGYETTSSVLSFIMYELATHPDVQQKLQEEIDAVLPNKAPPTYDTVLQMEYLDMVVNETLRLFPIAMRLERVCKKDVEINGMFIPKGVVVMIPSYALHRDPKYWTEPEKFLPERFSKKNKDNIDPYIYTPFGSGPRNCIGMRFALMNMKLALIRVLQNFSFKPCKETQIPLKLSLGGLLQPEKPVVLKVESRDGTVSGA
Cytochrome P450 2D6, sequence (P10635 whole entry): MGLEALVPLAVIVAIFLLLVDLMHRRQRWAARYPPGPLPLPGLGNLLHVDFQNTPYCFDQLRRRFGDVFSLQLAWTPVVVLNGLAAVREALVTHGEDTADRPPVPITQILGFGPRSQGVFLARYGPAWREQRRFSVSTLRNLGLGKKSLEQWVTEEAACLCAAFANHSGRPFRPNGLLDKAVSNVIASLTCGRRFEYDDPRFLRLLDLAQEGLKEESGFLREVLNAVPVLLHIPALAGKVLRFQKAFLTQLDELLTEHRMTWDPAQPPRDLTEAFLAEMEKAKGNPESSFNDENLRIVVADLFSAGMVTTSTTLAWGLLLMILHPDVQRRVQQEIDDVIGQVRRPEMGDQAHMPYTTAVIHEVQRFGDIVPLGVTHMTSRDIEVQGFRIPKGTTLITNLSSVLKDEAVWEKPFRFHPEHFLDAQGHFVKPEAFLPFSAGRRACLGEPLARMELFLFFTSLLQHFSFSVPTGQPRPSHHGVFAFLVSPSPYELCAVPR
Cytochrome P450 2C9, sequence (P11712 whole entry): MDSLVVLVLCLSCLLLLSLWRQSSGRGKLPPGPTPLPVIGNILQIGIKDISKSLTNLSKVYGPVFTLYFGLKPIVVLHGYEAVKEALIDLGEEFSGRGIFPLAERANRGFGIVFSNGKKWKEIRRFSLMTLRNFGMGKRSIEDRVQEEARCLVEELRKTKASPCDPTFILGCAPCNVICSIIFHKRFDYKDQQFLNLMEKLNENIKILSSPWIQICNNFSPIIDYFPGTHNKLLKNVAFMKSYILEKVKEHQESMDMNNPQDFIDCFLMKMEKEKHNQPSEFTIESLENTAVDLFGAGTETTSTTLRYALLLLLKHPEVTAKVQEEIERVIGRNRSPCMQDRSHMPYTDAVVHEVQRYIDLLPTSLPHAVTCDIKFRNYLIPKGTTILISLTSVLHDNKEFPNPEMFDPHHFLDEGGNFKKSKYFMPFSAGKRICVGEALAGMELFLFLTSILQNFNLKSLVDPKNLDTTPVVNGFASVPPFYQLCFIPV

| Compound | IC50 (Phosphodiesterase 4) | pIC50 (PBMC) | pIC50 (Blood) | other results |
| --- | --- | --- | --- | --- |
| COc1ccc(C(CC(=O)O)N2C(=O)c3ccccc3C2=O)cc1OC1CCCC1 (stereo unspecified) | 340 nM | 4.44 | – | – |
| CCOc1cc(C(CC(N)=O)N2C(=O)c3ccccc3C2=O)ccc1OC (stereo unspecified) | 1900 nM | – | 4.98 | – |
| COC(=O)CC(c1ccc(OC)c(OC2CCCC2)c1)N1C(=O)c2ccccc2C1=O (stereo unspecified) | 1600 nM | 5.77 | – | – |
| CCOc1cc(C(CS(C)(=O)=O)N2C(=O)c3cccc(N(C)C)c3C2=O)ccc1OC (racemic) | 120 nM | 6.66 | 5.85 | Ratio IC50 [1]: 6 |
| COc1ccc(C(CC#N)N2C(=O)c3ccccc3C2=O)cc1OC1CCCC1 (stereo unspecified) | 340 nM | – | – | – |
| CCOc1cc(C(CS(C)(=O)=O)N2C(=O)c3cccc(O)c3C2=O)ccc1OC (racemic) | 820 nM | 5.83 | – | – |
| O=C(Nc1c(Cl)cncc1Cl)c1ccc(OC(F)F)c(OCC2CC2)c1 [ROFLUMILAST] | – | 10.70 | – | ED50 (Rattus norvegicus [2]): 0.9 mg/kg |
| CCOc1cc(C(CC(=O)OC)N2C(=O)c3ccccc3C2=O)ccc1OC (stereo unspecified) | 220 nM | – | 5.40 | – |
| CCOc1cc(C(CS(C)(=O)=O)N2C(=O)c3cccc(N)c3C2=O)ccc1OC (racemic) | 120 nM | 6.43 | 5.66 | Ratio IC50 [1]: 6 |
| CCOc1cc(C(CS(C)(=O)=O)N2C(=O)c3cccc(OC)c3C2=O)ccc1OC (racemic) | 690 nM | 6.47 | – | – |
| CCOc1cc(C(CS(C)(=O)=O)N2C(=O)c3cccc(C)c3C2=O)ccc1OC (racemic) | 68 nM | 6.57 | 5.62 | Ratio IC50 [1]: 9 |
| CCOc1cc([C@H](CS(C)(=O)=O)N2C(=O)c3cccc(NC(C)=O)c3C2=O)ccc1OC | – | 6.43 | – | – |
| CCOc1cc(C(CC(=O)O)N2C(=O)c3ccccc3C2=O)ccc1OC (stereo unspecified) | 1300 nM | 4.46 | – | – |
| CCOc1cc(C(CS(C)(=O)=O)N2C(=O)c3ccccc3C2=O)ccc1OC (stereo unspecified) | 220 nM | 5.89 | 5.60 | – |
| CCOc1cc([C@@H](CS(C)(=O)=O)N2C(=O)c3cccc(NC(C)=O)c3C2=O)ccc1OC | – | 7.11 | 6.96 | half-life [3]: > 1 h; pIC50 (Cytochrome P450 1A2): < 5.00; pIC50 (Cytochrome P450 2C9): < 5.00; pIC50 (Cytochrome P450 2C19): < 5.00; pIC50 (Cytochrome P450 2D6): < 5.00; pIC50 (Cytochrome P450 3A4): < 5.00; fraction unbound [4]: 0.1; Cmax [5]: 6600 ng/mL; AUC [6]: 11000 ng·h/mL; half-life [7]: 3 h; clearance [8]: 8.33 mL/min/kg; Vd [9]: 2 L/kg; Cmax [10]: 1100 ng/mL; AUC [11]: 14000 ng·h/mL; half-life [12]: 5 h; bioavailability [13]: 64%; Activity (Rattus norvegicus [14]): Active; ED50 (Rattus norvegicus [15]): 0.03 mg/kg; ED50 (Rattus norvegicus [16]): 0.3 mg/kg |
| COc1ccc(C(CS(C)(=O)=O)N2C(=O)c3ccccc3C2=O)cc1OC1CCCC1 (stereo unspecified) | 260 nM | 5.82 | – | – |
| CCOc1cc(C(CS(C)(=O)=O)N2C(=O)c3cccc(NC(C)=O)c3C2=O)ccc1OC (racemic) | – | 6.72 | 6.36 | – |
| CCOc1cc(C(CC#N)N2C(=O)c3ccccc3C2=O)ccc1OC (stereo unspecified) | 40 nM | 6.62 | 6.31 | – |
| CCOc1cc([C@@H](CC(N)=O)N2C(=O)c3cccc(NC(C)=O)c3C2=O)ccc1OC | 710 nM | 5.52 | – | – |
| CCOc1cc(C(CC#N)N2C(=O)c3cccc(NC(C)=O)c3C2=O)ccc1OC (racemic) | 130 nM | 6.36 | 5.80 | – |
